Only some compounds are listed: those with a hit (about 2.3% of all), similar ones and a draw of the others.
PP5 primary: inhibitors of human protein phosphatase 5 (PP5). purified PP5c, OMFP substrate fluorescence. inhibition, % at 6.7 µM. P53041. hit rate 0.18% among 320,000. AID 1987;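 active means inhibition above the campaign's mean inhibition across all tested compounds plus 3 SD, cut at about 9.5% in these data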;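 further: 0% = DMSO only and 100% = 100 µM cantharidin control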
Target sequence (P53041 whole entry, looked up): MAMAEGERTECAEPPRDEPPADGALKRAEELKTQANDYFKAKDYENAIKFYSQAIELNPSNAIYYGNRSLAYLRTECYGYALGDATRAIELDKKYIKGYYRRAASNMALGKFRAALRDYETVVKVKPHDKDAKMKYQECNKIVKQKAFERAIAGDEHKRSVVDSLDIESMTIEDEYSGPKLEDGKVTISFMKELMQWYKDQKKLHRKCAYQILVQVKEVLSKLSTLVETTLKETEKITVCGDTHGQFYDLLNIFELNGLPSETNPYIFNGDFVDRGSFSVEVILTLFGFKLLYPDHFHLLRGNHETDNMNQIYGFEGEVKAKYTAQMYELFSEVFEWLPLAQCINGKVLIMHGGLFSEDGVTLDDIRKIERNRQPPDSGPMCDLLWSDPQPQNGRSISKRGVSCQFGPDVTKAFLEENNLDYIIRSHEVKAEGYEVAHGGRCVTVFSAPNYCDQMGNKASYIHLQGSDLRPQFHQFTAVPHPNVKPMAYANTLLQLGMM
UBC13 inh: human UBC13 polyubiquitination inhibition; P61088; UBC13 polyubiquitin chain formation, TR-FRET; inhibition, % at 20 µM; hit rate 0.47% among 330,000; AID 485273; in the data active means inhibition above about 45%, passing the limit was not always enough
Target sequence (P61088 whole entry, looked up): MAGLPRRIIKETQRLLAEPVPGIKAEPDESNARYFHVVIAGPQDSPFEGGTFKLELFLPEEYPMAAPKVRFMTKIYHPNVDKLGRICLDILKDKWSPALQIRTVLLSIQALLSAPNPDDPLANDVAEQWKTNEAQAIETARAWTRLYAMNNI
CTSL1 counter: counter-screen for PFM18AAP inhibitors: inhibitors of F. hepatica cathepsin L1; inhibition, % at 5.96 µM; recombinant F. hepatica cathepsin L1, Z-Leu-Arg-MCA fluorescence; hit rate 0.49% among 300,000;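 active means inhibition above the mean of all tested compounds plus 3 SD, set per screening campaign, cut at about 17% in these data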;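 further: 0% = plate median of test compound wells and 100% = 1 µM Z-Phe-Ala-diazomethylketone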
UCH37 inh: human UCH37 deubiquitinating enzyme inhibition; inhibition, % (no concentration beside the values); AID 588478; hit rate 0.33% among 330,000; Q9Y5K5; purified proteasome/UCH37, Ub-AMC cleavage fluorescence;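 active means mean inhibition over replicate wells above about 20%, limit read from the data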;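 further: 0% = compound-free wells with enzyme and 100% = wells lacking proteasome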
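Assay system: Proteasome-bound UCH37. Buffer or medium: pH 7.4 Tris-HCl (50 mM) with ovalbumin, ATP-MgCl2, DTT. Incubation: 30 min preincubation with enzyme, 25 min cleavage at room temperature. Measured by: fluorescence, ex 355 nm, em 460 nm. Read-out basis: percent inhibition. Control set: wells without proteasome as full block, compound-free enzyme plus substrate as uninhibited.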
PP1 inh: PP1-alpha (human) inhibition in PP5 counter-screen. inhibition, % at 6.7 µM. AID 2235. hit rate 0.9% among 320,000. purified PP1alpha, OMFP fluorescence;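 active means inhibition above the mean inhibition of all tested compounds plus 3 SD, computed separately for each screening campaign, cut at about 15% in these data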
PREPL inh: human PREPL enzyme inhibition; recombinant PREPL, fluorescence polarization activity-based probe; inhibition, % at 5.96 µM; hit rate 0.68% among 320,000; Q4J6C6; in the data active means inhibition above about 43%;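 further: 0% = enzyme with DMSO and 100% = wells lacking enzyme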
Casp3 UBC13 ctr: counter-screen for UBC13 inhibitors: human caspase-3 inhibition; shares compounds with UBC13 inh; Recombinant caspase-3, Caspase-Glo 3/7 luminescence, 60 min; inhibition, % at 20 µM; hit rate 4% among 1,400; AID 488856;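 active means mean inhibition across replicates above about 26%, limit read from the data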;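 further: plate controls were DMSO with caspase-3 for no effect and DMSO wells lacking enzyme for full effect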
UBC13 confirm: human UBC13 polyubiquitin inhibition, confirmed | hit rate 68% among 1,400 | inhibition, % at 10 µM | UBC13 polyubiquitination, TR-FRET, biochemical | AID 488859 | shares compounds with UBC13 inh; in the data active means inhibition above about 45%
* marks the source's active call; other numbers are inactive results.

Screening CCN(CC)c1ccc(C=NNC(=O)c2ccco2)c(O)c1 returned UCH37 inh -28.4.
For COc1ccc(C=Nn2c(C)nc3sc(C)c(C)c3c2=O)cc1 the results were UCH37 inh 0.5.
For COc1ccccc1NS(=O)(=O)c1cccc(C(=O)NNC(=O)c2ccc(Cl)nc2)c1 the results were UBC13 inh 45.2*, UCH37 inh 1.7, PREPL inh 1.8, Casp3 UBC13 ctr 2.2 and UBC13 confirm 24.9.
For CCCOc1ccc(C=NNC(=O)CN2CCCCC2)cc1 the results were UCH37 inh 0.1.
`C[C@H]1COC(=O)[C@H](Cc2ccc(F)cc2)CC/C=C/C[C@@H](CC(=O)N[C@@H](CO)Cc2ccccc2)C(=O)N1` gave UBC13 inh -1.1, UCH37 inh 0.9 and PREPL inh 41.1.
For NC1=NC[C@@H](Cc2ccc(O)cc2)N1CCCCC1CCCCC1 the results were PP5 primary 0.2, UBC13 inh 66.4*, CTSL1 counter -1.8, UCH37 inh 2.5, PP1 inh 2.6, PREPL inh 3.7, Casp3 UBC13 ctr -0.7 and UBC13 confirm 40.6.
CC(C)(C)c1ccc(-c2nc3c(C#N)c(-c4ccc5c(c4)OCO5)ccn3n2)cc1 was read as PP5 primary 3.1, UBC13 inh 47.6*, CTSL1 counter -1.2, UCH37 inh inactive, PP1 inh -3.4, PREPL inh 11.6, Casp3 UBC13 ctr -4.1 and UBC13 confirm inconclusive.
Cc1ccc(C(=O)NCCCNCCCN(C)C)cn1 was read as PP5 primary -0.3, UBC13 inh 51.6*, CTSL1 counter -4.1, UCH37 inh 3.5, PP1 inh -2.2, PREPL inh -5.1, Casp3 UBC13 ctr -3.5 and UBC13 confirm 35.2.
COc1cc(/C=C2\C(=N)N3N=C(N4CCOCC4)SC3=NC2=O)ccc1OC(=O)c1ccccc1 was read as PP5 primary 3.0, UBC13 inh -25.6, CTSL1 counter 0.1, UCH37 inh 4.3, PP1 inh 0.4 and PREPL inh 39.7.
CCOc1ccc(NS(=O)(=O)c2cc(C(=O)NCCCN3CCOCC3)ccc2C)cc1 was read as PP5 primary 6.0, UBC13 inh 73.6*, UCH37 inh 3.3, PP1 inh 1.9, PREPL inh 14.4, Casp3 UBC13 ctr -2.2 and UBC13 confirm 94.1*.
CSc1nc(NCc2ccco2)c2sc3nc(C(C)C)c4c(c3c2n1)CC(C)(C)OC4 was read as PP5 primary 2.7, UBC13 inh 12.6, CTSL1 counter -3.6, UCH37 inh -45.6, PP1 inh 3.9 and PREPL inh -1.7.
`CCCCc1ccc(/C=C(\C#N)C(N)=S)s1` gave UBC13 inh 52.8*, UCH37 inh 0.7, Casp3 UBC13 ctr 0.7 and UBC13 confirm 58.6*.
O=C(NN=Cc1ccc(OC(=O)c2cccs2)cc1)c1ccc(Cl)cc1 was read as UCH37 inh 4.1.
For NCCCn1c(C(=O)c2cc(Cl)c(N)c(Cl)c2)c2ccc(C(F)(F)F)cc2[n+]1[O-] the results were PP5 primary 4.6, UBC13 inh 103.2*, CTSL1 counter 5.6, UCH37 inh 6.1, PP1 inh 1.8, PREPL inh 20.8, Casp3 UBC13 ctr 0.9 and UBC13 confirm 111.3*.
Screening COc1ccc(-c2nn(-c3ccccc3)cc2C=NO)cc1 returned UCH37 inh -0.9.
Screening Nc1nc(Cl)nc2ccc(Br)cc12 returned PP5 primary 0.8, UBC13 inh 49.4*, CTSL1 counter -1.0, PP1 inh 1.9, PREPL inh -1.2, Casp3 UBC13 ctr -2.7 and UBC13 confirm inconclusive.
COc1cc(/C=N\NC(=O)c2sc(N)nc2C)cc(OC)c1OC was read as PP5 primary 0.6, UBC13 inh 104.9*, CTSL1 counter 0.8, PP1 inh 1.0, PREPL inh 1.8, Casp3 UBC13 ctr 1.4 and UBC13 confirm 111.3*.
Screening COc1ccc(NC(=O)c2nc[nH]c2C(=O)NCc2ccccc2)cc1 returned PP5 primary 2.9, UBC13 inh 60.0*, CTSL1 counter -1.3, UCH37 inh 3.0, PP1 inh -1.5, PREPL inh 1.3, Casp3 UBC13 ctr 8.2 and UBC13 confirm 7.9.
For Cc1ccc(-c2csc(NC(=O)C[n+]3cc(-c4ccc(C)cc4)n4c3CCC4)n2)cc1 the results were PP5 primary 1.5, UBC13 inh 59.7*, CTSL1 counter -1.8, UCH37 inh 7.4, PP1 inh 14.6, PREPL inh -26.8, Casp3 UBC13 ctr 0.8 and UBC13 confirm 69.8*.
For COc1ccc(CCNC(=O)Cn2c(=O)n(-c3ccc(C)c(F)c3)c(=O)c3sccc32)cc1OC the results were PP5 primary 0.9, UBC13 inh 49.3*, CTSL1 counter 1.2, UCH37 inh 2.1, PP1 inh 0.5, PREPL inh 13.1, Casp3 UBC13 ctr -0.5 and UBC13 confirm 45.5*.
For COc1ccc(-c2cc(C#N)nc(N3CCNCC3)n2)cc1 the results were PP5 primary 2.9, UBC13 inh 98.2*, CTSL1 counter 1.3, UCH37 inh -27.7, PP1 inh 5.5, PREPL inh -60.0, Casp3 UBC13 ctr -3.3 and UBC13 confirm 73.7*.
CN(C)CCCN(C(=O)c1ccc(C(=O)c2ccccc2)cc1)c1nc2cc3c(cc2s1)OCO3 was read as PP5 primary 3.3, UBC13 inh 72.1*, CTSL1 counter -0.9, UCH37 inh 2.0, PP1 inh 4.6, PREPL inh 19.8, Casp3 UBC13 ctr 4.5 and UBC13 confirm 106.1*.
Cc1nc2c(C)cccc2cc1C(=O)NN=Cc1cccc([N+](=O)[O-])c1 was read as UCH37 inh 2.3.
For Oc1c(C(c2cccs2)N2CCN(c3cccc(Cl)c3)CC2)sc2ncnn12 (stereo not drawn) the results were PP5 primary 5.2, UBC13 inh 52.7*, CTSL1 counter 4.9, UCH37 inh 0.0, PP1 inh -2.0, PREPL inh 5.8, Casp3 UBC13 ctr -2.6 and UBC13 confirm 6.7.

Source: PubChem (several laboratories)
